Molecules are shown by their SMILES. Activity calls are given as the source filed them. The calls are words filed in the database; no cut-off is given here. Non-standard residues stand in square brackets, D forms with d. Residues, ends and D or L forms follow the SMILES beside them. *: point of attachment. Phe(4-guanidino) = N=C(N)Nc1ccc(C[C@H](N)C(=O)O)cc1; Phe(3-CN) = N#Cc1cccc(C[C@H](N)C(=O)O)c1; Phe(4-CN) = N#Cc1ccc(C[C@H](N)C(=O)O)cc1; Phe(4-NH2) = Nc1ccc(C[C@H](N)C(=O)O)cc1; Hydrocinnamoyl = O=C(CCc1ccccc1)*; 3Pal = N[C@@H](Cc1cccnc1)C(=O)O; 4Pal = N[C@@H](Cc1ccncc1)C(=O)O; Phg = N[C@H](C(=O)O)c1ccccc1; Bz = O=C(c1ccccc1)*

One data set deals with Prothrombin (Homo sapiens, UniProt P00734). In words: Inhibition of human thrombin at 25 uM preincubated with protein for 15 mins followed by boc-Val-Pro-Arg-AMC substrate addition measured after 10 mins by continuous fluorometric analysis.
Data set [1] has as its system dengue virus type 2. The experiment in a line: Inhibition of Dengue virus (serotype 2) NS2B-NS3 protease at 50 uM preincubated with protein for 15 mins followed by Abz-Nle-Lys-Arg-Arg-Ser-3-(NO2)Tyr substrate addition measured by continuous fluorometric analysis. An outline of the steps: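 Continuous FRET assay in 50 mM Tris-HCl pH 9.0, 10% ethylene glycol, 0.0016% Brij 58. DENV2 protease (100 nM) was preincubated 15 min with inhibitor (50 μM final), then Abz-Nle-Lys-Arg-Arg-Ser-3-(NO2)Tyr (50 μM final; Km 105 μM) was added. Read at ex 320/em 405 nm as slope over 15 min, relative to an uninhibited control. Triplicate.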

The target of data set [2] is Genome polyprotein (West Nile virus) (UniProt P06935). The experiment in a line: Inhibition of West Nile virus NS2B-NS3 protease at 50 uM preincubated with protein for 15 mins followed by Abz-Gly-Leu-Lys-Arg-Gly-Gly-3-(NO2)-Tyr substrate addition measured by continuous fluorometric analysis. An outline of the steps: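 WNV NS2B-NS3pro (150 nM) was preincubated 15 min with inhibitor (50 μM final) in 50 mM Tris-HCl pH 9.0, 10% ethylene glycol, 0.0016% Brij 58. Abz-Gly-Leu-Lys-Arg-Gly-Gly-3-(NO2)-Tyr (50 μM; Km 212 μM) started the reaction. Continuous read at ex 320/em 405 nm for 15 min against an uninhibited control. Triplicate.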
Sequence of Genome polyprotein (West Nile virus) (P06935 whole entry): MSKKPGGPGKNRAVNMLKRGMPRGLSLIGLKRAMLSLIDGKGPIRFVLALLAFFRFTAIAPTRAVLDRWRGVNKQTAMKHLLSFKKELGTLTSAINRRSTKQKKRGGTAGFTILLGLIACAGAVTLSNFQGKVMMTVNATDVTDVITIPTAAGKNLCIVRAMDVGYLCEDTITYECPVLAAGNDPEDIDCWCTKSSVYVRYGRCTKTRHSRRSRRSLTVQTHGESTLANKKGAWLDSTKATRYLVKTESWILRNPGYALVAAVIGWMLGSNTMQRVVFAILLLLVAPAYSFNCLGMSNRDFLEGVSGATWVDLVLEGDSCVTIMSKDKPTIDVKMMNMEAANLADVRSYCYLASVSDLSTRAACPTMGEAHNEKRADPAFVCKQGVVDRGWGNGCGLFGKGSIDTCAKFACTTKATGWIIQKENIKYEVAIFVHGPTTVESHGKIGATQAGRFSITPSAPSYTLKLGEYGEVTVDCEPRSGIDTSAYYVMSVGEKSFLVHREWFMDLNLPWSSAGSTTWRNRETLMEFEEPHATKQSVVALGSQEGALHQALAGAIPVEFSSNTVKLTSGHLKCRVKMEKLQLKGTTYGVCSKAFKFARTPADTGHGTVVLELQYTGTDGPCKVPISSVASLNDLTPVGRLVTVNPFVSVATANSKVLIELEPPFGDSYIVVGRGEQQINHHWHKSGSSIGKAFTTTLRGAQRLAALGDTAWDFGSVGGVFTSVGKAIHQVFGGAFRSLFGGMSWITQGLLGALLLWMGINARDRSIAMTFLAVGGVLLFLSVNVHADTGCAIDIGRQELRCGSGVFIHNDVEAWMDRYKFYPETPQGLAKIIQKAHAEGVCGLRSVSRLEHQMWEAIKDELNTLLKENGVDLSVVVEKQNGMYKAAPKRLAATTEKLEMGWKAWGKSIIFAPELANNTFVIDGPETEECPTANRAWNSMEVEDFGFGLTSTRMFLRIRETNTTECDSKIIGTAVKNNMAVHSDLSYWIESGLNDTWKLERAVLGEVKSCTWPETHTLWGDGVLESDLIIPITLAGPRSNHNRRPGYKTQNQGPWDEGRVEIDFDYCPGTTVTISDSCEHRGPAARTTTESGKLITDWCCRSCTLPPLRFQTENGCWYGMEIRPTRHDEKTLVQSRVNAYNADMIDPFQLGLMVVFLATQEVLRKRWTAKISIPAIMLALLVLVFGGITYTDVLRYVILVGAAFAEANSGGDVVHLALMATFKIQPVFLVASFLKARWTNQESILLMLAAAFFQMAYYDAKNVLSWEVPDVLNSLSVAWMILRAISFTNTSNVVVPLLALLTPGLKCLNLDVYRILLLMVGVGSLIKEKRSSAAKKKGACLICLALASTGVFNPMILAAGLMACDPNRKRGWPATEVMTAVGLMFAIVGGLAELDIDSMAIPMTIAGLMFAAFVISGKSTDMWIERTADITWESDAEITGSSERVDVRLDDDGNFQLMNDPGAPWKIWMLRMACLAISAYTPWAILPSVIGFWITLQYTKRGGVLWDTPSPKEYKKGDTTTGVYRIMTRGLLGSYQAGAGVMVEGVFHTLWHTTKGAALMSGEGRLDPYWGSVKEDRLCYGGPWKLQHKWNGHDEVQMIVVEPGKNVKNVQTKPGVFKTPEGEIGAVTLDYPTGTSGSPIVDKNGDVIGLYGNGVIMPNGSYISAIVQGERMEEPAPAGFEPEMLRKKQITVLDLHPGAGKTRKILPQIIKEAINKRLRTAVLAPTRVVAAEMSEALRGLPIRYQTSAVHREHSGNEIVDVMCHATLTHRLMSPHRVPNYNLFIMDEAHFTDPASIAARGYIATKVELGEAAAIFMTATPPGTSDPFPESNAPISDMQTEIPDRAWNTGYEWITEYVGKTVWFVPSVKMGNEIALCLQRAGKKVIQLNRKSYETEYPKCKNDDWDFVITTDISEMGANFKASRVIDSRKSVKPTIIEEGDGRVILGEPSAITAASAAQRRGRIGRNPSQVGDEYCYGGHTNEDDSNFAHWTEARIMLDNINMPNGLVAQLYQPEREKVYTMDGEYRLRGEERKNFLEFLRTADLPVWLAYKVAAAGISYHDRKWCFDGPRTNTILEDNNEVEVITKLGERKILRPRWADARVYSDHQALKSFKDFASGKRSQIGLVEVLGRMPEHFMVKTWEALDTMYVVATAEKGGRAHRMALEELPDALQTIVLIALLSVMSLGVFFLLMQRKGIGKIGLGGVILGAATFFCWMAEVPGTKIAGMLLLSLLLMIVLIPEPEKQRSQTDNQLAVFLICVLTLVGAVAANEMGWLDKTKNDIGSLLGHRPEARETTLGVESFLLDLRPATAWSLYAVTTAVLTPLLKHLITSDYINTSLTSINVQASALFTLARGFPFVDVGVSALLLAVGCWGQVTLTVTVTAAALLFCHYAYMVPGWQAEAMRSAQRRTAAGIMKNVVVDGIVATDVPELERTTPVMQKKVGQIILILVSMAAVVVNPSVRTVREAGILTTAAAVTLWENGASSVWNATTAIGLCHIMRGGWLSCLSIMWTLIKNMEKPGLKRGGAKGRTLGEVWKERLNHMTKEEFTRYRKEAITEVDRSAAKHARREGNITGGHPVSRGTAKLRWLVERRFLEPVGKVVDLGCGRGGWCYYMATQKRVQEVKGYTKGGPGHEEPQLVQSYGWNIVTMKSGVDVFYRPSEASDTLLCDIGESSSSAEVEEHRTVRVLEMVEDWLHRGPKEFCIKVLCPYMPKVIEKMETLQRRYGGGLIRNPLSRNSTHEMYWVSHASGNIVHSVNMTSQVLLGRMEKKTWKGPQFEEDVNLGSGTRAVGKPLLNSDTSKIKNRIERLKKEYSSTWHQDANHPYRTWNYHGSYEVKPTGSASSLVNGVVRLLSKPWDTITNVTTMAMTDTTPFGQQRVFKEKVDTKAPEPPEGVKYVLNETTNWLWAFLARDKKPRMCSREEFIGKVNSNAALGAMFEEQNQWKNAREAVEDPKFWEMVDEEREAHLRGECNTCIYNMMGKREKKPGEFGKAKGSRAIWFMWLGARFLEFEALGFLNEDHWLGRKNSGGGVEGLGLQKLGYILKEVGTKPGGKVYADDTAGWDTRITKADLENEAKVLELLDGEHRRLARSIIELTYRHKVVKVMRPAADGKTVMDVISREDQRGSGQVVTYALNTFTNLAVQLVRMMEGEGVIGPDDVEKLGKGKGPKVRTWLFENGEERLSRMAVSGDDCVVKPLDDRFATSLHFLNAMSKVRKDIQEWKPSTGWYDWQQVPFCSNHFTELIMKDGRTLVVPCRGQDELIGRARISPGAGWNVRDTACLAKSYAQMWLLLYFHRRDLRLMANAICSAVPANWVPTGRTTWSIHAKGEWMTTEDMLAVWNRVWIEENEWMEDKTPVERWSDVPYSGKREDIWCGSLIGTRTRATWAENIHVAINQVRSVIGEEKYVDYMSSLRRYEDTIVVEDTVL

The next data set addresses Trypsin (Homo sapiens, UniProt P07477+P07478+P35030). In words: Inhibition of trypsin (unknown origin) at 50 uM preincubated with protein for 15 mins followed by boc-Val-Pro-Arg-AMC substrate addition measured by continuous fluorometric analysis. The format is protein assay. An outline of the steps:
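Trypsin (1 nM) was preincubated 15 min with inhibitor (50 μM final) in 50 mM Tris-HCl pH 7.5, 150 mM NaCl, 0.05% Tween 20. boc-Val-Pro-Arg-AMC (50 μM final) was added. Continuous fluorescence at ex 355/em 460 nm; rate compared with an uninhibited control. Triplicate.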

Data set [3] in a line: Permeability of the compound at 200 uM incubated for 5 hrs by PAMPA. The data set is classed as physicochemical. An outline of the steps:
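PAMPA in PBS: donor wells held 200 μM compound (triplicate) against PBS acceptor, 5 h at room temperature. Donor and acceptor concentrations were quantified by RP-18 HPLC-UV against calibration curves (10–200 μM). Pe and membrane retention were calculated by a literature method. Amiloride, caffeine, famotidine, furosemide and phenytoin served as references.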
On the technique in general: In PAMPA a lipid-coated filter parts donor from acceptor wells.

Data set [4] is described as follows: Inhibition of Dengue virus (serotype 2) NS2B-NS3 protease preincubated with protein for 15 mins followed by Abz-Nle-Lys-Arg-Arg-Ser-3-(NO2)Tyr substrate addition measured by continuous fluorometric analysis. More on the design: species or system dengue virus type 2. An outline of the steps:
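DENV2 protease (100 nM) in Tris-HCl pH 9.0/ethylene glycol/Brij 58 buffer, preincubated 15 min with inhibitor, then 50 μM FRET substrate added. Read at ex 320/em 405 nm over 15 min. Done for compounds with ≥70% inhibition, using series of 0–2.5, 0–6 or 0–30 μM, in triplicate, with nonlinear fitting. Ki came from substrate at 50–200 μM via Cheng–Prusoff.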

Data set [5] is described as follows: Cytotoxicity against human HuH7 cells at 50 uM incubated for 48 hrs measured by Cell-Titer Glo Luminescent viability Assay. To be noted: huh-7, 48 h. The data set is classed as cell-based.
The subject of data set [6] is dengue virus type 2. In words: Antiviral activity against wild type Dengue virus (serotype 2) infected in human Huh-7 cells assessed as inhibition of viral replication at 50 uM incubated for 48 hrs measured by Cell-Titer Glo Luminescent viability assay. The format is functional. To be noted: Huh-7, 48 h.
Another data set has as its target Genome polyprotein (West Nile virus, UniProt P06935). In words: Inhibition of West Nile virus NS2B-NS3 protease preincubated with protein for 15 mins followed by Abz-Gly-Leu-Lys-Arg-Gly-Gly-3-(NO2)-Tyr substrate addition measured by continuous fluorometric analysis. An outline of the steps: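 WNV protease (150 nM), 15-min preincubation with inhibitor in pH 9.0 Tris buffer, then 50 μM FRET substrate. Read at ex 320/em 405 nm. Done for compounds with ≥90% single-point inhibition, using graded inhibitor concentrations in triplicate, with the curve fitted.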

Sequence of Genome polyprotein (P06935 1371-1501 limits assumed): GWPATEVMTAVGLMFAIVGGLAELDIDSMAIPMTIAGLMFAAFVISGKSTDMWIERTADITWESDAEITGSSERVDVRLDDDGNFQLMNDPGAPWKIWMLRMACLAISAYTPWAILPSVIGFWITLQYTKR
Sequence of Genome polyprotein (P06935 1502-2120 limits assumed): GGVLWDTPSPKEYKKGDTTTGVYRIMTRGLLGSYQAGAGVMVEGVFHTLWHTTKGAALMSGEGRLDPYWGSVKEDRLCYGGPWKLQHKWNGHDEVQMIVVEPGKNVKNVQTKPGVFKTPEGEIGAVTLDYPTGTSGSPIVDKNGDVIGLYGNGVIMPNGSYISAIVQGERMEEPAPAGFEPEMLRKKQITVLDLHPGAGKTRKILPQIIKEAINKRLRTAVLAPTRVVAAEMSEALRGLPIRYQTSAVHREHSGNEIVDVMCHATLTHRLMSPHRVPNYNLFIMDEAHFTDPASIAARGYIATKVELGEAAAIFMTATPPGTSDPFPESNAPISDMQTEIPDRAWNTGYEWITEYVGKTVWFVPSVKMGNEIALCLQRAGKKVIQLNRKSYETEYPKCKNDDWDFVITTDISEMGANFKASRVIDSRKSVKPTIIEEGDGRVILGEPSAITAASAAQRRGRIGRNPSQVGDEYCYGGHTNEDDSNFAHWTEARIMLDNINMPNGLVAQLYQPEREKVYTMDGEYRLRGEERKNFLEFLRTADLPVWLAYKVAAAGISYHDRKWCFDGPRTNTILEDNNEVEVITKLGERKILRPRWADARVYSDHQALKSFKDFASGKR

In the case of `N=C(N)c1ccc([C@H](NC(=O)c2ccccc2)C(=O)N[C@@H](CCCCN)C(=O)N[C@H](C(N)=O)c2ccccc2)cc1`, the inhibition at Prothrombin was 5.5%; with dengue virus type 2 [1], 24.8%; in data set [2], 59.5%; against Trypsin, 19.2%.
On to `N#Cc1ccc(C[C@H](NC(=O)c2ccccc2)C(=O)N[C@@H](CCCCN)C(=O)N[C@H](C(N)=O)c2ccccc2)cc1` (Bz-[Phe(4-CN)]-Lys-[Phg]-NH2), for which the inhibition against Prothrombin came to 7.5%; in the data set on dengue virus type 2 [1], 22%; in [2], 4.7%; on Trypsin, 0.7%.
Consider `N=C(N)c1cccc(C[C@H](NC(=O)c2ccc(C(F)(F)F)cc2)C(=O)N[C@@H](CCCCN)C(=O)N[C@H](C(N)=O)c2ccccc2)c1`, for which the inhibition at Prothrombin was 66.6%; in the data set with dengue virus type 2 [1] it was 95.8%; in [2], 76.1%; against Trypsin, 27.1%. The permeability entry in [3] was “impermeable”. This compound came in with a 50% inhibitory concentration (IC50) in data set [4] of 5810 nM.
On to `CC(=N)Nc1ccc(C[C@H](NC(=O)c2ccccc2)C(=O)N[C@@H](CCCCN)C(=O)N[C@H](C(N)=O)c2ccccc2)cc1`, for which the inhibition came to 7.7% against Prothrombin, 76.6% in the data set on dengue virus type 2 [1], 34.2% in data set [2] and 0% at Trypsin. In addition, the permeability entry in [3] is reported as “impermeable”. In [4], this compound yielded a half-inhibitory concentration (IC50) of 12700 nM.
On to `N=C(N)Nc1ccc(C[C@H](NC(=O)c2ccc(C(F)(F)F)cc2)C(=O)N[C@@H](CCCCN)C(=O)N[C@H](C(N)=O)c2ccccc2)cc1`, for which the inhibition entry at Prothrombin is “inactive”. Moreover, in data set [3], the permeability result is listed as “impermeable”. Also, the results for the inhibition (in the data set on dengue virus type 2 [1]; in [2]; against Trypsin) were 100%, 42.2% and 12.8%, respectively. In data set [4], this compound registered a half-inhibitory concentration (IC50) of 690 nM.
For the compound `N=C(N)NCCC[C@H](NC(=O)c1ccccc1)C(=O)N[C@@H](CCCCN)C(=O)N[C@H](C(N)=O)c1ccccc1` (Bz-Arg-Lys-[Phg]-NH2), the Activity result in [5] is “Non-toxic”. In addition, the inhibition at 50 µM with dengue virus type 2 [6] is 40.3%. This compound also had an inhibition against Trypsin of 0.5%.
In the case of `NCCCC[C@H](NC(=O)[C@H](Cc1cccnc1)NC(=O)c1ccccc1)C(=O)N[C@H](C(N)=O)c1ccccc1` (Bz-[3Pal]-Lys-[Phg]-NH2), the inhibition came to 1.8% against Prothrombin, 17.5% with dengue virus type 2 [1], 23.8% in data set [2] and 3.4% on Trypsin.
As to `N=C(N)c1ccc(C[C@H](NC(=O)c2ccccc2)C(=O)N[C@@H](CCCCN)C(=O)N[C@H](C(N)=O)c2ccccc2)cc1`, the inhibition against Prothrombin was 18%; in the data set on dengue virus type 2 [1], 100%; in data set [2], 59.1%; on Trypsin it was 17.4%. In addition, the Activity result in data set [5] is “Non-toxic”. Moreover, the permeability result in data set [3] is “impermeable”. Moreover, half-maximal inhibition in [4] (IC50) was put at 440 nM. The compound further yielded a Ki in [4] of 232 nM. Also, in the data set with dengue virus type 2 [6], the inhibition at 50 µM is 32.4%.
Consider `NCCCC[C@H](NC(=O)[C@H](Cc1ccc(N)cc1)NC(=O)c1ccccc1)C(=O)N[C@H](C(N)=O)c1ccccc1` (Bz-[Phe(4-NH2)]-Lys-[Phg]-NH2), for which the inhibition against Prothrombin is 2.3%; in the data set on dengue virus type 2 [1], 21.1%; in data set [2] it was 23.8%; against Trypsin, 0%.
In the case of `N#Cc1cccc(C[C@H](NC(=O)c2ccccc2)C(=O)N[C@@H](CCCCN)C(=O)N[C@H](C(N)=O)c2ccccc2)c1` (Bz-[Phe(3-CN)]-Lys-[Phg]-NH2), the inhibition on Prothrombin turned out to be 4%; in the data set on dengue virus type 2 [1], 29.6%; in data set [2], 15.6%; against Trypsin, 0%.
As for `N=C(N)NCCC[C@H](NC(=O)c1ccc(C(F)(F)F)cc1)C(=O)N[C@@H](CCCCN)C(=O)N[C@H](C(N)=O)c1ccccc1`, the inhibition at Prothrombin worked out at 7.7%; with dengue virus type 2 [1], 98.7%; in [2], 85.3%; at Trypsin, 11.5%. The compound also yielded a 50% inhibitory concentration (IC50) in data set [4] of 1020 nM.
Regarding `NCCCC[C@H](NC(=O)[C@H](Cc1cccc(CN)c1)NC(=O)c1ccccc1)C(=O)N[C@H](C(N)=O)c1ccccc1`, the inhibition amounted to 5.6% against Prothrombin, 82.4% with dengue virus type 2 [1], 68.6% in data set [2] and 11.2% against Trypsin. Besides, the permeability entry in [3] is “impermeable”. Moreover, in data set [4], the IC50 was determined as 11800 nM.
In the case of `CC(=O)Nc1ccc(C[C@H](NC(=O)c2ccccc2)C(=O)N[C@@H](CCCCN)C(=O)N[C@H](C(N)=O)c2ccccc2)cc1` (Bz-[Phe(4-NH2)](Ac)-Lys-[Phg]-NH2), the inhibition at Prothrombin came out at 7.4%; with dengue virus type 2 [1], 34.8%; in data set [2], 93.7%; on Trypsin it was 0%. Also, the permeability result in [3] was “impermeable”. Moreover, at Genome polyprotein, the half-maximal inhibitory concentration (IC50) came to 3850 nM.
In the case of `N=C(N)NCCC[C@H](NC(=O)CCc1ccccc1)C(=O)N[C@@H](CCCCN)C(=O)N[C@H](C(N)=O)c1ccccc1` (Hydrocinnamoyl-Arg-Lys-[Phg]-NH2), the inhibition at Prothrombin is 2.5%; in the data set on dengue virus type 2 [1], 95.9%; in data set [2] it was 45.3%; on Trypsin, 2.3%. Besides, in [4], inhibition was half-maximal at 2700 nM (IC50).
Consider `N=C(N)c1cccc(C[C@H](NC(=O)c2ccccc2)C(=O)N[C@@H](CCCCN)C(=O)N[C@H](C(N)=O)c2ccccc2)c1`, for which the inhibition at Prothrombin worked out at 71.1%; with dengue virus type 2 [1], 94%; in [2], 39.5%; at Trypsin it was 37%. Also, the permeability entry in data set [3] is “impermeable”. Half-maximal inhibition in data set [4] (IC50) was put at 3070 nM.
Take `NCCCC[C@H](NC(=O)[C@H](Cc1cccc(N)c1)NC(=O)c1ccccc1)C(=O)N[C@H](C(N)=O)c1ccccc1`: on Prothrombin, the inhibition result is “inactive”. For the same compound, the values for the inhibition (with dengue virus type 2 [1]; in data set [2]; against Trypsin) were 28.9%, 23.7% and 4.7%, respectively.
Consider `N=C(N)Nc1ccc(C[C@H](NC(=O)c2ccccc2)C(=O)N[C@@H](CCCCN)C(=O)N[C@H](C(N)=O)c2ccccc2)cc1` (Bz-[Phe(4-guanidino)]-Lys-[Phg]-NH2), for which the inhibition was found to be 7.6% at Prothrombin, 99.9% in the data set on dengue virus type 2 [1], 64.7% in data set [2] and 16.2% against Trypsin. Besides, the permeability result in [3] is recorded as “impermeable”. Further, the 50% inhibitory concentration (IC50) in data set [4] worked out at 580 nM.
As to `N=C(N)c1ccc(C[C@H](NC(=O)c2ccc(C(F)(F)F)cc2)C(=O)N[C@@H](CCCCN)C(=O)N[C@H](C(N)=O)c2ccccc2)cc1`, the inhibition on Prothrombin amounted to 50.3%; in the data set with dengue virus type 2 [1], 99.8%; in data set [2], 69.9%; against Trypsin, 43.4%. Moreover, the Activity entry in [5] was “Non-toxic”. Moreover, the permeability result in [3] was “impermeable”. Further, the midpoint of inhibition in data set [4], the IC50, lay at 210 nM. Moreover, the Ki in data set [4] worked out at 139 nM. The inhibition at 50 µM with dengue virus type 2 [6] turned out to be 38.2%.
For the compound `NCCCC[C@H](NC(=O)[C@H](Cc1ccncc1)NC(=O)c1ccccc1)C(=O)N[C@H](C(N)=O)c1ccccc1` (Bz-[4Pal]-Lys-[Phg]-NH2), the inhibition stood at 3.8% against Prothrombin, 12% in the data set with dengue virus type 2 [1], 0% in data set [2] and 0% on Trypsin.

Usually inhibition stands for the change of the read-out against control, counted positive when it falls. As a reminder, the IC50 is the concentration that inhibits the measured activity by half. In general, Ki refers to a dissociation constant, usually derived from enzyme kinetics or from competition with a known ligand. Read a low Ki as higher affinity.

Source of the values: ChEMBL document CHEMBL3627637, “Phenylalanine and Phenylglycine Analogues as Arginine Mimetics in Dengue Protease Inhibitors” (J Med Chem, 2015).
